Source: paper PMC11967334 (RSC Advances, 2025)

How the values were obtained:
MMP-9 = MMP-9 (Homo sapiens, UniProt P14780); test: In vitro MMP-9 inhibition, colorimetric kit; assay type: biochemical
MMP-2 = MMP-2 (Homo sapiens, UniProt P08253); test: In vitro MMP-2 inhibition, colorimetric kit; assay type: biochemical; settings: read-out: MMP-2 IC50
HepG-2 cells [1] = test: MTT cytotoxicity on hepatocellular carcinoma cells; assay type: cell-based, human
Procedure, shortened: (§1)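 Test compounds (free s-triazine dendrimers and their quercetin, lactobionic acid and PEG conjugates) were screened by MTT assay against MCF-7 breast and HepG-2 hepatocellular carcinoma cells. IC50 values are reported in μM as mean ± SEM of three measurements. Differences were tested by one-way ANOVA with Tukey's test, with p < 0.05 taken as significant. SI was tabulated against Wi-38 values.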

HepG-2 cells [2] = test: Flow cytometric annexin V/PI analysis of apoptosis; assay type: cell-based, human; settings: HepG-2, 72 h, mean ± SEM
MCF-7 cells [3] = test: Flow cytometric annexin V/PI analysis of apoptosis; assay type: cell-based, human; settings: MCF-7, 72 h, mean ± SEM
VEGF [4] = test: VEGF gene expression by quantitative real-time PCR; assay type: cell-based, human; settings: MCF-7, compared to untreated cells, mean ± SEM
Wi-38 cells = test: MTT cytotoxicity on normal human fibroblasts; assay type: cell-based
Procedure, shortened: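 Normal human lung fibroblasts (Wi-38) were exposed to free s-triazine dendrimers and their conjugates, and viability was read by MTT assay. Safety was expressed as EC100 in μM, the concentration giving 100% growth of normal cells, as mean ± SEM of three measurements. Groups were compared by one-way ANOVA with Tukey's test at p < 0.05.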

VEGF [5] = test: VEGF gene expression by quantitative real-time PCR; assay type: cell-based, human; settings: HepG-2, compared to untreated cells, mean ± SEM
MCF-7 cells [6] = test: MTT cytotoxicity on breast cancer cells; assay type: cell-based, human
Procedure, shortened: as §1

[7] = selectivity index versus normal Wi-38 cells

Sequence of MMP-9 (P14780 94-707): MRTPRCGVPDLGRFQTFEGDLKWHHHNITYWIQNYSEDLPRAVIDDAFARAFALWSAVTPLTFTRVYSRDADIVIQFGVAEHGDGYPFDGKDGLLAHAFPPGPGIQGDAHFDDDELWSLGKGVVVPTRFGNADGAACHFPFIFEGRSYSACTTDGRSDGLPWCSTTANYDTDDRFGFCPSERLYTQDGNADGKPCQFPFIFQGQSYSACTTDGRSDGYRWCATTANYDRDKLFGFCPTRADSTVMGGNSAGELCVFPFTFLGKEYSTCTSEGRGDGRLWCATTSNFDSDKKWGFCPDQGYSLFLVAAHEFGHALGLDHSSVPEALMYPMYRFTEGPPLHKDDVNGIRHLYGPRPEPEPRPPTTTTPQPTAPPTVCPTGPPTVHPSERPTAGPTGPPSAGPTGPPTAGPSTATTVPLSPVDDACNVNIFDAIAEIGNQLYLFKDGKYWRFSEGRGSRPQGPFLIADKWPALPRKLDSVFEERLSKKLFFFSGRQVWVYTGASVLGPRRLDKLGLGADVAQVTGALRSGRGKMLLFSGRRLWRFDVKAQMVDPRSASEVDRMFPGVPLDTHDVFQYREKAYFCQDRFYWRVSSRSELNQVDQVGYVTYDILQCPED
Sequence of MMP-2 (P08253 110-446 limits assumed): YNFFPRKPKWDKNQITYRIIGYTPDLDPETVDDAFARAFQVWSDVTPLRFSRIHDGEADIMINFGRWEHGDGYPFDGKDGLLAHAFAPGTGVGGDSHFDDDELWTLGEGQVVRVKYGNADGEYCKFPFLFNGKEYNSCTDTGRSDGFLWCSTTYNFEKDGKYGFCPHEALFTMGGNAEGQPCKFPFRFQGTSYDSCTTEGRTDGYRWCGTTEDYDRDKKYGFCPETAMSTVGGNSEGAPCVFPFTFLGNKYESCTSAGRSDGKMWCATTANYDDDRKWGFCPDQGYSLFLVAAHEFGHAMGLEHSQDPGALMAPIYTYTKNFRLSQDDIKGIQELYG

SMILES | MMP-2/MMP-9 selectivity (MMP-9; SI = IC50 (MMP-2)/IC50 (MMP-9), text: folds) | IC50 (MMP-9; read-out: MMP-9 IC50) | IC50 (MMP-2) | IC50 (HepG-2 cells [1]; Homo sapiens, HepG2, 72 h, read-out: HepG-2 IC50) | HepG-2 SI (HepG-2 cells [1]; [7]) | Total % of the apoptotic population (HepG-2 cells [2]) | Total % of the apoptotic population (MCF-7 cells [3]) | VEGF relative fold change (VEGF [4]) | IC50 (Wi-38 cells; Homo sapiens, WI-38, read-out: Wi-38 IC50) | EC100 (Wi-38 cells; effective safe concentration at 100% cell viability, Wi-38, 72 h, mean ± SEM) | VEGF relative fold change (VEGF [5]) | IC50 (MCF-7 cells [6]; Homo sapiens, MCF7, 72 h, read-out: MCF-7 IC50) | MCF-7 SI (MCF-7 cells [6]; [7]) | selectivity index (SI) (MCF-7 cells [6]; stated for MCF-7 and HepG-2 together, versus Wi-38)
COc1ccc(S(=O)(=O)N(CC(=O)NO)CC(C)C)cc1 [NNGH, N-isobutyl-N-(4-methoxyphenylsulfonyl)glycyl hydroxamic acid] | 1.08 | 0.277 µM | 0.299 µM |  |  |  |  |  |  |  |  |  |  | 
O=c1c(O)c(-c2ccc(O)c(O)c2)oc2cc(O)cc(O)c12 [Qur, quercetin] |  |  |  | 34.32 ± 0.128 µM | 8.573 | 24.20 ± 0.895 % | 47.00 ± 1.83 % | 0.683 ± 0.029 | 294 ± 12.6 µM | 70.57 ± 0.950 µM | 0.708 ± 0.012 | 35.3 ± 0.475 µM | 8.339 | ~8.5
